Here are results for 23 compounds from ChEMBL document CHEMBL4715751, “Novel N-substituted indole Schiff bases as dual inhibitors of cyclooxygenase-2 and 5-lipoxygenase enzymes: Synthesis, biological activities in vitro and docking study” (Eur J Med Chem, 2016).

Activity calls are given as the source filed them. No cut-off for these calls is given here.

The subject of data set [1] is HUVEC. The experiment in a line: Antiinflammatory activity in HUVEC assessed as reduction in TNF-alpha-induced E-selectin expression at 50 uM preincubated for 30 mins followed by TNF-alpha addition and measured after 4 hrs by ELISA. The class given is functional. Conditions: Homo sapiens, time 4.5 hrs. In a few lines:
(§1)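 HUVECs seeded at 1×10^4/well and grown to confluence; indole derivatives (50 μM) added 30 min before TNFα 10 ng/ml, then 4 h further incubation. Cells fixed and E-selectin (ELAM) measured by ELISA. Parallel Calcein AM read-out monitored non-specific toxicity. Curcumin 10 μM served as positive control.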
(In an ELISA, binding on a coated surface is turned into a signal by an enzyme label.)

The next data set relates to BJ. The experiment in a line: Cytotoxicity against human BJ cells assessed as reduction in cell viability after 72 hrs by calcein-AM staining based fluorescence analysis. An outline of the steps:
(§2)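 Cells in DMEM with 10% FBS, 2 mmol/l L-glutamine, penicillin/streptomycin, 37 °C, 5% CO2. About 1.0×10^5 cells/ml plated, stabilized 24 h, then compounds added from DMSO stocks (final DMSO ≤0.6%), six 3-fold dilutions, top final concentration generally 50 µM. After 72 h, Calcein AM added for 1 h. Fluorescence expressed as % of DMSO controls; IC50 taken from dose-response curves. Means ±SD of three independent experiments in triplicate.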

The next data set relates to MCF7. The experiment in a line: Cytotoxicity against human MCF7 cells assessed as reduction in cell viability after 72 hrs by calcein-AM staining based fluorescence analysis. Particulars: MCF7, 72 h. In a few lines:
as §2

In the next data set the test system is CCRF-CEM. The experiment in a line: Cytotoxicity against human CEM cells assessed as reduction in cell viability after 72 hrs by calcein-AM staining based fluorescence analysis. In a few lines:
as §2

The next data set has as its system HeLa. The experiment in a line: Cytotoxicity against human HeLa cells assessed as reduction in cell viability after 72 hrs by calcein-AM staining based fluorescence analysis. In a few lines:
as §2

A short description of data set [2]: Inhibition of potato 5-LOX assessed as reduction in hydroperoxide level by EIA method. On the set-up: species or system Solanum tuberosum. An outline of the steps: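 Potato 5-LOX kit detecting hydroperoxides formed by lipoxygenation. Compounds dissolved in minimal DMSO and diluted in 0.1 M Tris HCl, pH 7.4, tested at 0.001, 1, 5, 10 μM. IC50 derived per the manufacturer's instructions, mean of two determinations.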

Data set [3] has as its system HUVEC. The experiment in a line: Cytotoxicity against HUVEC assessed as reduction in cell viability measured after 24 hrs by calcein-AM staining based fluorescence analysis. On the set-up: species or system Homo sapiens. Conditions: for Activity: human, huvec, time 24 hrs.
Data set [4] deals with T1, Prostaglandin G/H synthase 1 (Ovis aries, UniProt P05979).
T1 sequence (P05979 whole entry): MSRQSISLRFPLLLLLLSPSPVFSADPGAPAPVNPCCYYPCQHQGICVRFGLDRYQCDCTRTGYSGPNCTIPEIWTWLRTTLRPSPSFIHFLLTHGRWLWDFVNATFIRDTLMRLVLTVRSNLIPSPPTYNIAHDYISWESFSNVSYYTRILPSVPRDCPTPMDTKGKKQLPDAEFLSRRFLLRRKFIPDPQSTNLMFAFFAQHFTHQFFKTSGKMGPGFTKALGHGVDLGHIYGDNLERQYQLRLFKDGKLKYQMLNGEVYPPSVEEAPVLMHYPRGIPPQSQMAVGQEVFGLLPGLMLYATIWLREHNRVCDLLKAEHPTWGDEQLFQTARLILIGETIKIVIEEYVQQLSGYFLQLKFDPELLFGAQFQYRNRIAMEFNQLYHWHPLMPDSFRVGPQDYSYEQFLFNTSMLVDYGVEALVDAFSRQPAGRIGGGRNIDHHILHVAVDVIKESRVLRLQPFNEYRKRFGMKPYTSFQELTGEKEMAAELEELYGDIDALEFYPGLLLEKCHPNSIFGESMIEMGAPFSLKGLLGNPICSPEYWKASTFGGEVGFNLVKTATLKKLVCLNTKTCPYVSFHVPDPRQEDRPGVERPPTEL
The experiment in a line: Inhibition of ovine COX-1 assessed as appearance of oxidized TMPD level by EIA method.

The subject of data set [5] is HUVEC. The experiment in a line: Antiinflammatory activity in HUVEC assessed as reduction in TNF-alpha-induced E-selectin expression at 30 to 50 uM preincubated for 30 mins followed by TNF-alpha addition and measured after 4 hrs by ELISA. The class given is functional. Conditions: dose 30-50 µM, time 4.5 hrs; for Activity: Homo sapiens. In a few lines: as §1

One may read the IC50 as the concentration that gives 50% inhibition. For `Cc1c(/N=C/c2cn(CC(=O)Nc3ccc(O)cc3)c3ccccc23)c(=O)n(-c2ccccc2)n1C`, the result with HUVEC [1] was Active. In addition, the IC50 with BJ is 50 µM; in the data set on MCF7, more than 50 µM; with CCRF-CEM, more than 50 µM; with HeLa it was more than 50 µM.

Regarding `O=C(Cn1cc(/C=N/n2cnnc2)c2ccccc21)Nc1ccc(O)cc1`, in the data set with HUVEC [1], the result was Active. Moreover, the IC50 in the data set on BJ, in the data set on MCF7, with CCRF-CEM and in the data set with HeLa was more than 50 µM in each case.

For `Cc1c(/N=C/c2cn(Cc3ccccc3)c3ccccc23)c(=O)n(-c2ccccc2)n1C`, the IC50 in [2] came out at 5.98 µM; in data set [4] it was 11.2 µM. Also, in the data set on HUVEC [3], the Activity result is on record as “Non-Toxic”. Also, the result in the data set on HUVEC [5] was Active.

Consider `Cc1c(/N=C/c2c[nH]c3ccccc23)c(=O)n(-c2ccccc2)n1C`, for which the result in the data set on HUVEC [1] was Active. Also, the IC50 in the data set with BJ, in the data set with MCF7, in the data set on CCRF-CEM and in the data set with HeLa was more than 50 µM in each case.

Consider `C(=N\n1cnnc1)/c1c[nH]c2ccccc12`, for which the outcome in the data set on HUVEC [1] was Active. The IC50 is more than 50 µM in the data set on BJ, more than 50 µM in the data set with MCF7, more than 50 µM in the data set with CCRF-CEM and 9.9 µM in the data set with HeLa.

On to `CC(=O)c1ccc(NC(=O)Cn2cc(/C=N/n3cnnc3)c3ccccc32)cc1`, for which the result with HUVEC [1] was Active. In addition, the IC50 with BJ, in the data set on MCF7, in the data set with CCRF-CEM and in the data set on HeLa was more than 50 µM each time.

On to `Cc1ccc(C(=O)n2cc(/C=N/c3c(C)n(C)n(-c4ccccc4)c3=O)c3ccccc32)cc1`, for which the figures for the IC50 in data set [2] and in [4] were 5.78 µM and 10.8 µM, respectively. Besides, the Activity result in the data set on HUVEC [3] is given as “Non-Toxic”. The result in the data set with HUVEC [5] was Active.

Broadly, the inhibition is the share of the control response that was lost under treatment. On to `COc1ccc(NC(=O)Cn2cc(/C=N/n3cnnc3)c3ccccc32)cc1`, for which the inhibition at 50 µM in the data set with HUVEC [1] is 15%. For the same compound, the IC50 in the data set with BJ, with MCF7, in the data set with CCRF-CEM and in the data set with HeLa was more than 50 µM throughout.

Regarding `O=C(Cn1cc(/C=N/n2cnnc2)c2ccccc21)Nc1ccccc1`, the outcome in the data set with HUVEC [1] was Active. Also, the IC50 in the data set on BJ, in the data set with MCF7, in the data set with CCRF-CEM and with HeLa was more than 50 µM each time.

With `CCOC(=O)c1ccc(NC(=O)Cn2cc(/C=N/n3cnnc3)c3ccccc32)cc1`, the inhibition at 50 µM in the data set with HUVEC [1] is 15%. Further, the IC50 in the data set on BJ is 31.3 µM; in the data set on MCF7 it was more than 50 µM; in the data set with CCRF-CEM it was more than 50 µM; with HeLa, more than 50 µM.

`Cc1ccc(NC(=O)Cn2cc(/C=N/c3c(C)n(C)n(-c4ccccc4)c3=O)c3ccccc32)cc1`: the outcome with HUVEC [1] was Active. The IC50 in the data set on BJ is 49 µM; with MCF7, more than 50 µM; in the data set on CCRF-CEM, 42 µM; in the data set on HeLa, more than 50 µM.

For the compound `Cc1c(/N=C/c2cn(CC(=O)Nc3ccccc3)c3ccccc23)c(=O)n(-c2ccccc2)n1C`, in the data set on HUVEC [1], the outcome was Active. In addition, the IC50 in the data set on BJ, in the data set on MCF7, in the data set on CCRF-CEM and in the data set on HeLa was more than 50 µM throughout.

`O=c1c(O)c(-c2ccc(O)c(O)c2)oc2cc(O)cc(O)c12` [QUERCETIN]: in [2], the IC50 was determined as 5.96 µM.

For the compound `Cc1c(/N=C/c2cn(C(=O)c3ccccc3)c3ccccc23)c(=O)n(-c2ccccc2)n1C`, the IC50 is 7.54 µM in data set [2] and 7.65 µM in data set [4]. Besides, in the data set with HUVEC [3], the Activity result is “Non-Toxic”. Moreover, the result in the data set with HUVEC [5] was Active.

Turning to `COc1ccc(NC(=O)Cn2cc(/C=N/c3c(C)n(C)n(-c4ccccc4)c3=O)c3ccccc32)cc1`, the outcome with HUVEC [1] was Active. In addition, the IC50 is 50 µM in the data set with BJ, more than 50 µM in the data set on MCF7, 50 µM in the data set with CCRF-CEM and more than 50 µM in the data set with HeLa.

In the case of `CCOC(=O)c1ccc(NC(=O)Cn2cc(/C=N/c3c(C)n(C)n(-c4ccccc4)c3=O)c3ccccc32)cc1`, the result in the data set on HUVEC [1] was Active. Further, the IC50 in the data set with BJ is 50 µM; with MCF7, 38.1 µM; with CCRF-CEM, 29.7 µM; with HeLa, 24.8 µM.

For the compound `CC(=O)c1ccc(NC(=O)Cn2cc(/C=N/c3c(C)n(C)n(-c4ccccc4)c3=O)c3ccccc32)cc1`, in the data set on HUVEC [1], the outcome was Active. Also, the IC50 was more than 50 µM with BJ, more than 50 µM in the data set on MCF7, 42.9 µM with CCRF-CEM and more than 50 µM with HeLa.

For the compound `O=C(c1ccccc1)n1cc(/C=N/n2cnnc2)c2ccccc21`, the IC50 in data set [2] is 6.54 µM; in data set [4] it was 10.4 µM. Moreover, the Activity result with HUVEC [3] is “Non-Toxic”. In the data set with HUVEC [5], the result was Active.

As for `Cc1ccc(NC(=O)Cn2cc(/C=N/n3cnnc3)c3ccccc32)cc1`, in the data set with HUVEC [1], the outcome was Active. Further, the IC50 with BJ, in the data set on MCF7, in the data set on CCRF-CEM and in the data set with HeLa was more than 50 µM throughout.

Consider `Cc1ccc(C(=O)n2cc(/C=N/n3cnnc3)c3ccccc32)cc1`, for which the figures for the IC50 in [2] and in data set [4] were 6.54 µM and 7.89 µM, respectively. Also, in the data set on HUVEC [3], the Activity entry is on record as “Non-Toxic”. The “inhibition (INH)” value in the data set with HUVEC [5] stood at 33%.

Regarding `C(=N\n1cnnc1)/c1cn(Cc2ccccc2)c2ccccc12`, the IC50 in [2] is 7.41 µM; in the data set on HUVEC [3] (Homo sapiens, HUVEC), 14.9 µM; in data set [4], 9.21 µM. Further, the outcome in the data set with HUVEC [5] was Active.

`Cc1c(/N=C/c2cn(C(=O)c3ccc(Cl)cc3)c3ccccc23)c(=O)n(-c2ccccc2)n1C`: the IC50 in [2] was 9.11 µM; in data set [4], 9.25 µM. Besides, the Activity entry in the data set with HUVEC [3] is “Non-Toxic”. In the data set with HUVEC [5], the result was Active.

With `O=C(c1ccc(Cl)cc1)n1cc(/C=N/n2cnnc2)c2ccccc21`, the figures for the IC50 in data set [2] and in data set [4] were 8.11 µM and 8.65 µM, respectively. The Activity result in the data set with HUVEC [3] is recorded as “Non-Toxic”. The outcome in the data set with HUVEC [5] was Active.
